In the EternaBench riboswitch data:

System: MS2 coat protein
Assay: apparent Kd, MS2 coat protein; higher = weaker binding; RNA-MaP array; FMN 200 µM where present
How it was run: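 Apparent Kd: the median of filtered binding-curve fits from single clusters. Designs were transcribed on Illumina sequencing-chip clusters by stalled E. coli RNA polymerase and titrated with SNAP-549-labelled MS2 coat protein from 0.7 or 1.5 nM, doubling to 3 µM, in 100 mM Tris-HCl pH 7.5, 80 mM KCl, 4 mM MgCl2, BSA, DTT, yeast tRNA and Tween-20. Each series ran without and then with constant ligand, and green signal was normalised to red-channel RNA signal and control-cluster median Fmax.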

[1] = designed as: OFF switch for flavin mononucleotide, no ligand
[2] = ligand present: flavin mononucleotide, designed as: OFF switch for flavin mononucleotide
[3] = designed as: ON switch for flavin mononucleotide, no ligand
[4] = ligand present: flavin mononucleotide, designed as: ON switch for flavin mononucleotide

AAUAUGUUGCAGAAGGUUAUUUUUAUAACGAUCCAUUUGACAUGAGGAUCACCCAUGUAAUUGAUGAAGGAUAUGCAAUAUAUU
apparent Kd [1]: 6.42 nM | apparent Kd [2]: 7.18 nM

AAUAUUAAGUAGAAGGUAGAUAUUAUUUUAUUCAUGUUUACAUGAGGAUCACCCAUGUAUAAGUCUAAGGAUAUACAUCGAUAG
apparent Kd [1]: 14.9 nM | apparent Kd [2]: 9.93 nM

AAUCAGCGGAACUUGACAUCCUUACAUGAGGAUCACCCAUGUCAGGAUAUAUGCUCUCGAGCUGCAUAGAAGGGACAUAGUGGG
apparent Kd [1]: 37.7 nM | apparent Kd [2]: 56 nM

AAUCCACAUGAGGAUCACCCAUGUCAGGAUAUGGUGACGCGGGUUUCGGUGCGUGUUGCCAGAAGGGACGGCUG
apparent Kd [1]: 27 nM | apparent Kd [2]: 46.7 nM

AAUCGAUGAUCAGGAUAUGUGGAGCCUCUAAGCGAUGAGGCGUACAUGAGGAUCACCCAUGUGACACAGAAGGGAUACAUGCGG
apparent Kd [3]: 60.7 nM | apparent Kd [4]: 8.43 nM

AAUCGGGAGCAGAAGGCAUGUCAUAAGACAUGAGGAUCACCCAUGUAGUUAAGGCGAAAGCCGCAUGAGGAUAUGCUCCCGUAA
apparent Kd [3]: 71.2 nM | apparent Kd [4]: 6.27 nM

AAUGAGCUAGGAUAUACAUGAGGAUCACCCAUGUAAAAUAGGUCAUGGAGGAACCACUGUAGAAGGAGCAGGGC
apparent Kd [1]: 45.4 nM | apparent Kd [2]: 72.1 nM

AAUGUUUGAUUCCACUUAUACAUGAGGAUCACCCAUGUUAUCGAGGAUAUGCAUUAGAGUGUUUAGCAGAAGGCGAUGUAAAUG
apparent Kd [1]: 7.34 nM | apparent Kd [2]: 24.1 nM

AAUUAAUUGUAGAAGGUACUUAAUUAUGAUAUGUAAGGAUAUACGAUAUUAUAACGACAUGUAUGACAUGAGGAUCACCCAUGU
apparent Kd [3]: 11.2 nM | apparent Kd [4]: 8.4 nM

AAUUAAUUGUAGAAGGUACUUAAUUAUGAUAUGUAAGGAUAUACGAUAUUAUUACGACAUGUAUGACAUGAGGAUCACCCAUGU
apparent Kd [3]: 12.4 nM | apparent Kd [4]: 9.23 nM

AAUUACAUGUAGAAGGUACUUAAUUAAGUGUUGUAAGGAUAUACCAAUUUAUUAGAUUUAAAGAUACAUGAGGAUCACCCAUGU
apparent Kd [3]: 12.1 nM | apparent Kd [4]: 9.76 nM

AAUUACAUGUAGAAGGUACUUAAUUAAGUGUUGUAAGGAUAUACCAAUUUAUUAGUUUUAAAGAUACAUGAGGAUCACCCAUGU
apparent Kd [3]: 10.6 nM | apparent Kd [4]: 9.2 nM

AAUUAGGUCACAGGAUAUACAACUUCCAUUGCUGUAGAAGGGUGUCACAUACUUAGCUGACAUGAGGAUCACCCAUGUAUCCAC
apparent Kd [3]: 243 nM | apparent Kd [4]: 95.2 nM

AAUUAUAUACAGAAGGAGUUAUAUUAAGUAUUACUAGGAUAUGUUCACAUGAGGAUCACCCAUGUCAUAUUGGGAUUUAUUUUU
apparent Kd [1]: 17 nM | apparent Kd [2]: 21.6 nM

AAUUCACAUGAGGAUCACCCAUGUCAGGAUAUGGUGACGCGGGUUUCGGUGCGUGUUGCCAGAAGGGACGGCUG
apparent Kd [2]: 115 nM

AAUUUAAGAUGAGGAUAUUGACAUGAGGAUCACCCAUGUAUUUGGGAAUGUUUACUGAAUUCUUACAAGAAGGUAUACGAACUU
apparent Kd [1]: 185 nM | apparent Kd [2]: 138 nM

AAUUUAAUACAUGAGGAUCACCCAUGUAAUACUAGUAAGAUCUAGGAUAUCAGCUCGAUUAGAGCUGAGAAGGAGAUCACAUGU
apparent Kd [3]: 92.9 nM | apparent Kd [4]: 27.9 nM

AAUUUAAUACAUGAGGAUCACCCAUGUAAUACUAGUAAGAUCUAGGAUAUCAGCUCGUUUAGAGCUGAGAAGGAGAUCACAUGU
apparent Kd [3]: 86.3 nM | apparent Kd [4]: 26 nM

AAUUUAAUACAUGAGGAUCACCCAUGUAAUACUUGUAAGAUCAAGGAUAUCAGCUCGAAUAGAGCUGAGAAGGUGAUCACAUGU
apparent Kd [3]: 75.9 nM | apparent Kd [4]: 227 nM

AAUUUACAGACAGGAUAUACAUGAGGAUCACCCAUGUAAUCAUAUGAUAUUUUUUUUGUAUGAGUGUAGAAGGGUCAAAUAAAA
apparent Kd [1]: 13.5 nM | apparent Kd [2]: 10.6 nM

AAUUUACAGGGAGGAUAUACAUGAGGAUCACCCAUGUCAUCAUAUGAUAUUUCUUUUGUAUGAGUGUAGAAGGCCCAACUACCA
apparent Kd [1]: 18.2 nM | apparent Kd [2]: 18.3 nM

ACAAAGUGAGGAUAUGCUAUCGUACAUUAUUGUUAUCGUUUGCAGAAGGCACAUGAGGAUCACCCAUGUAAGAA
apparent Kd [1]: 29.4 nM | apparent Kd [2]: 30.5 nM

ACAAAGUGAGGAUAUGCUAUUAUACAUUAUUGUUAUUAUUUGCAGAAGGCACAUGAGGAUCACCCAUGUAAGAA
apparent Kd [1]: 29.8 nM | apparent Kd [2]: 22.6 nM

ACAAAUGGAGGAUAUACAUGAGGAUCACCCAUGUAUAUCCUACAUGUGUGAUAAUCAUGUAGAAGGCCAUUUGA
apparent Kd [1]: 14 nM | apparent Kd [2]: 12.3 nM

ACAAAUGGAGGAUAUACAUGAGGAUCACCCAUGUUUAUCCUACAUAUGUGAUAAUCAUGUAGAAGGCCAUAUGA
apparent Kd [1]: 16.5 nM | apparent Kd [2]: 12.5 nM

ACAAAUGGAGGAUAUACAUGAGGAUCACCCAUGUUUAUCCUACAUAUGUGAUACUCAUGUAGAAGGCCAUUUGA
apparent Kd [1]: 13.1 nM | apparent Kd [2]: 12.6 nM

ACAACCAGAGGAUAUGCGCAUAGAUCAGACUUUGUUUCUGAACAUGAGGAUCACCCAUGUAGAAGGCUGUAACA
apparent Kd [1]: 34.9 nM | apparent Kd [2]: 33.9 nM
